Source: PubChem BioAssay (several laboratories)
Rows were chosen to be rich in hits. Some 5.3% of all compounds tested hit in one or more screens of this group.
Calb FLC – C. albicans growth modulation with fluconazole. C. albicans CaCi-2 (fluconazole-resistant clinical isolate) + fluconazole, Alamar Blue growth, 48 h. growth inhibition, % (test concentration not listed). actives 0.57% (n = 300,000). AID 1979;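 active = growth inhibition above about 58% in most replicates, limit read from the data, passing the limit was not always enough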;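 also: all wells also contain fluconazole at 8 µg/ml as a sub-toxic cotreatment; 0% = median of DMSO wells and 100% = median of geldanamycin control wells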
NALP3 yeast inh – inhibitors of NALP3 inflammasome in yeast; inhibition, % at 10 µM; AID 2825; actives 0.39% (n = 330,000); Yeast reconstituted NLRP3/ASC/caspase-1, beta-gal luminescence, 24 h;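 active = inhibition of 50% or more; inactive = inhibition below 50%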;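 also: plate controls were induced DMSO wells for no effect and uninduced yeast grown without galactose for full effect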
Mdm2 MdmX PPI – disrupts the human Mdm2-MdmX interaction; SaOS-2 split-luciferase Mdm2/MdmX complementation, luminescence; inhibition, % at 8 µM; actives 3% (n = 330,000); AID 485346;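 active = inhibition of at least 50% at 8 µM in the primary screen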
Target sequence (O15151 whole entry, looked up): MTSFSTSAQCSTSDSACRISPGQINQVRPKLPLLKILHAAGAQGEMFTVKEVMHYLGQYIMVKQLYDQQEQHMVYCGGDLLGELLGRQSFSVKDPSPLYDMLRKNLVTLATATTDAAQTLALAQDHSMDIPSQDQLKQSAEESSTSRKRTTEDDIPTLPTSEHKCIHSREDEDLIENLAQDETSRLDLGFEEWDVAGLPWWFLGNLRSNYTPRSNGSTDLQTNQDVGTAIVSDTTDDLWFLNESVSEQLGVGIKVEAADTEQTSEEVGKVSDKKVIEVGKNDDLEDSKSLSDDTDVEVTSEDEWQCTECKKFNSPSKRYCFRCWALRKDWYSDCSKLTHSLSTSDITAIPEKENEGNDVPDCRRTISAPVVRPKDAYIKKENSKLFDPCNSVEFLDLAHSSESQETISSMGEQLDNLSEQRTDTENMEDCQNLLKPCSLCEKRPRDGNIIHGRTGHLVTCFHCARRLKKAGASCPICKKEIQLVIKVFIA
Target sequence (Q00987 whole entry, looked up): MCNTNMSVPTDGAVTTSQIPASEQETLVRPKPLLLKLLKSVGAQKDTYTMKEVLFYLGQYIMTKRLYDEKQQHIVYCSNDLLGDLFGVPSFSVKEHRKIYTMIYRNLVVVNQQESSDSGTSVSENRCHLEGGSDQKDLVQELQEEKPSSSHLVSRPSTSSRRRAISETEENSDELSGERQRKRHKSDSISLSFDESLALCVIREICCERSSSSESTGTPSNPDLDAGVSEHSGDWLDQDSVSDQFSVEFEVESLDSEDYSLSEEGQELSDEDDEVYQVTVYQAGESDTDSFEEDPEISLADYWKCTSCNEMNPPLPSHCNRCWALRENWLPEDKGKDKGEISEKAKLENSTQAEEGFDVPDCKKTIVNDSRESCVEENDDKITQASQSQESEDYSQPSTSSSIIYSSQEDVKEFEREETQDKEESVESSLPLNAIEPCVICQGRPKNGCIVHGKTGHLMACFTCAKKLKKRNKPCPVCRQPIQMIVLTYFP
Beta apoptosis – beta cell apoptosis inhibition; INS-1E cytokine-induced death, ATP luminescence, 48 h; percent of positive-control rescue, neutral wells zero; protection from apoptosis, % (test concentration not listed); actives 0.8% (n = 300,000);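 active = Every replicate reaches about 75%, or at least half do and their mean reaches it too, limit read from the data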;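 also: 0% = cytokine-treated negative control wells and 100% = positive control rescue; higher means more ATP so stronger rescue from cytokine killing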
CSC inhib – cancer stem cell inhibition; AID 2717; inhibition, % at 7.5 µM; actives 1.1% (n = 300,000); cancer stem cell-like cells viability, luminescence; in the data active = inhibition above about 75%; tested in HMLE shEcad cells
T cruzi repl – T. cruzi replication inhibition; T. cruzi beta-gal in NIH3T3, luminescence, 90 h; inhibition, % (concentration not given with the values); AID 1885; actives 1.4% (n = 300,000);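 active = mean inhibition across valid replicates above about 55%, limit read from the data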;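 also: signal also drops with host cell toxicity which is not excluded here; 0% = plate median of DMSO wells and 100% = zero luminescence signal; higher percent means less beta-gal luminescence so fewer parasites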
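Assay system: NIH/3T3 host cells with β-galactosidase reporter T. cruzi; input: 5,000 host fibroblasts per well; compound: single 50 nL compound addition per well in DMSO; timing: ≥90 h infection period, 3 h prior cell attachment; measured by: GalScreen β-gal luminescence, detergent lysis, 60 min; evaluation: percent inhibition of parasite-derived β-gal signal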
Mdm2 MdmX conf – human Mdm2/MdmX binding inhibition, confirmed. shares compounds with Mdm2 MdmX PPI. inhibition, % at 8 µM. luminescent assay. AID 489028. actives 55% (n = 10,000); in the data active = inhibition above about 40%
FLuc counter – full-length luciferase inhibition in Mdm2/MdmX counter-screen; shares compounds with Mdm2 MdmX PPI; SaOS-2 full-length luciferase counterscreen, luminescence; inhibition, % at 8 µM; actives 77% (n = 6,200);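 active = mean inhibition at 8 µM reaching about 37%, which flags the compound as non-specific, limit read from the data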;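 also: p53-null SaOS-2 cells with luciferase driven by a doxycycline-inducible promoter; compound on cells about two nights before reading with doxycycline added after day one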
The depositor's hits bear a star; ? = inconclusive; nt = no result shown.

SMILES	Calb FLC	NALP3 yeast inh	Mdm2 MdmX PPI	Beta apoptosis	CSC inhib	T cruzi repl	Mdm2 MdmX conf	FLuc counter
CN1C(=O)/C(=C/c2coc3ccc(O)cc3c2=O)SC1=S	3	27	23	-7	32	-2	nt	nt
COC(=O)c1cccc(S(=O)(=O)N(Cc2ccco2)Cc2cc3ccc(OC)cc3[nH]c2=O)c1	-1	7	13	1	24	6	nt	nt
Cc1nc2ccc3nc(NC(=O)c4ccc5c(c4)OCCO5)sc3c2s1	-1	12	11	-7	-7	-10	nt	nt
Cc1cc(N2CCOCC2)n2nc(-c3cccc(F)c3)cc2n1	19	26	16	-2	nt	14	nt	nt
CC1C[C@@]2(NC(=O)NC2=O)C(C)CN1C (some centres undefined)	0	6	23	-6	-2	-7	nt	nt
CC(=O)Nc1ccc(SCC(=O)c2cc(C)n(-c3ccccc3)c2C)cc1	-31	2	65*	-1	84*	-7	79*	94*
CSc1ncccc1C(=O)Nc1nc2c(C)cccc2s1	3	8	8	14	-7	-8	nt	nt
C[C@H]1CC[C@H]2C(=O)N3[C@H](c4ccccc4Br)[C@@H](C)CC[C@H]3C(=O)N2[C@@H]1c1ccccc1Br	-18	1	79*	110*	54	45	51*	68*
O=C(N/N=C/c1ccc([N+](=O)[O-])o1)c1cc(-c2ccc(-c3ccccc3)cc2)nc2ccccc12	-14	0	64*	24	78*	43	57*	84*
O=C(NCC(=O)N(c1ccc(F)cc1)C(C(=O)NC1CCCCC1)c1cccnc1)c1ccco1 (centres undefined)	-4	5	13	1	-36	-10	nt	nt
CSc1nc(-c2ccc(C)cc2)nc(C(Cl)Cl)n1	-4	1	97*	6	72	56*	95*	40*
N=c1c2c(n(Cc3ccc([N+](=O)[O-])cc3)c3c1CCC3)CCCC2	-5	16	9	4	-2	40	nt	nt
O=C(CC(c1ccccc1)c1ccccc1)Nc1ccc(Cl)cn1	-2	0	59*	17	-9	11	53*	61*
COC(=O)[C@@H]1Cc2c([nH]c3ccccc23)C(C)(C)N1C(=O)CCl	2	1	100*	-6	11	63*	98*	17
CCCOC(=O)C[N+](C)(C)CCOC1CC2CCC1(C)C2(C)C (centres undefined)	-8	10	-12	4	-1	38	nt	nt
COc1ccc(Nc2ccccc2C(=O)O)cc1	19	17	-37	nt	-11	-3	nt	nt
COc1ccc(-c2csc(NC(=O)CS(=O)(=O)c3ccc(F)cc3)n2)cc1OC	-2	6	6	4	-4	-1	nt	nt
Nc1nc(CCl)nc(N(c2ccccc2)c2ccccc2)n1	5	-1	94*	23	3	37	95*	38*
Fc1ccc(-c2nc(-c3cccs3)[nH]c2-c2ccc(F)cc2)cc1	-7	-33	52*	11	16	?	40	79*
Cc1ccc(-c2nc3ccccc3o2)cc1NC(=S)NC(=O)/C=C/c1ccco1	-4	1	55*	nt	-11	-26	30	nt
COc1ccc(/C=C/c2nc3ccccc3c(=O)o2)cc1	-13	12	88*	-6	9	-7	84*	63*
Cc1ccc(CNC(=O)COc2ccc(C(=O)c3ccc(F)cc3)cc2)cc1	3	-41	51*	-13	56	-29	54*	64*
COc1ccc(CCNc2c(C)c(C)nc3ncnn23)cc1	1	11	50*	100*	nt	-84	46*	69*
Nc1cc(N)c(OCC(F)(F)F)cc1OCC(F)(F)F	21	19	78*	6	-7	2	14	nt
Cc1c(C(=O)Nc2cc(S(=O)(=O)N3CCOCC3)ccc2N2CCN(C)CC2)oc2ccccc12	6	11	56*	-14	8	33	39	65*
SMILES	Calb FLC	NALP3 yeast inh	Mdm2 MdmX PPI	Beta apoptosis	CSC inhib	T cruzi repl	Mdm2 MdmX conf	FLuc counter
CCCn1c(N2CCC(Cc3ccccc3)CC2)nc2c1c(=O)[nH]c(=O)n2C	-10	0	33	1	8	18	nt	nt
CCOc1ncccc1C(=O)NCc1ccc(OC)cc1	0	21	31	-7	nt	-13	nt	nt
CCCCOCCCN1CC(=O)N2C(C)c3[nH]c4ccccc4c3C[C@H]2C1=O (some centres undefined)	-6	16	8	-5	-11	22	nt	nt
C=C(C)COc1ccc(-c2[nH]ncc2-c2ccccc2)c(O)c1	1	19	7	0	-13	-20	nt	nt
COC(=O)CS(=O)(=O)c1nnc([C@H](Cc2ccccc2)NC(=O)OC(C)(C)C)o1	13	13	84*	35	91*	4	56*	15
COc1cc(-c2noc(C)c2/C=C/c2ccc(N)cc2)cc(OC)c1OC	7	11	84*	52	-15	33	86*	108*
COc1ccccc1/C=N/NC(=O)c1ccc(NC(=O)c2cccc([N+](=O)[O-])c2)cc1	-9	4	-6	0	1	-28	nt	nt
CCCNS(=O)(=O)c1ccc(NC(=O)c2cccnc2)cc1	?	-4	12	-8	-7	-8	nt	nt
COc1ccc(-n2c(SCC(=O)Nc3ccccc3)nnc2-c2ccc(NS(=O)(=O)c3ccc(C)cc3)cc2)cc1	-5	10	91*	13	-6	4	28	nt
O=c1c2ccccc2[nH]c(=S)n1CCCN1CCN(c2ccccc2F)CC1	3	18	66*	5	25	26	36	81*
COc1ccc(-c2nc3ccccc3c(=O)n2N)cc1	1	11	15	-2	-2	2	nt	nt
O=C(COC(=O)C(O)c1ccccc1)c1ccc2c(c1)OCCO2 (centres undefined)	9	5	0	8	-1	-9	nt	nt
CCN1C(=NCCCCO)N[C@@H](c2cccc(C(F)(F)F)c2)C(C(=O)OC)=C1C	11	11	16	-9	1	-2	nt	nt
Cn1c(=O)oc2cc(S(=O)(=O)N3CCCC(C(=O)NC4CCCc5ccccc54)C3)ccc21 (centres undefined)	3	-5	76*	-2	-13	-17	70*	54*
COc1ccc(N2CCN(C(CNC(=O)C(=O)NCc3cccnc3)c3ccco3)CC2)cc1 (centres undefined)	-3	7	11	-12	-10	-3	nt	nt
COC(=O)c1c(-c2ccc(OC)cc2)oc2ccccc12	-22	21	17	3	13	-17	nt	nt
